Source: ChEMBL document CHEMBL1821698, “Synthesis and biological activities of (R)- and (S)-N-(4-Methoxyphenyl)-N,2,6-trimethyl-6,7-dihydro-5H-cyclopenta[d]pyrimidin-4-aminium chloride as potent cytotoxic antitubulin agents” (J Med Chem, 2011)
The source made the active and inactive calls. The rule behind the calls is not given here.

Experiments:
[1] = test system: MDA-MB-435; assay: Cell cycle arrest in human MDA-MB-435 cells assessed as accumulation of cells at G2/M phase at 3 times IC50 after 18 hrs by flow cytometry; type: functional
[2] = test system: MDA-MB-435; assay: Antiproliferative activity against human MDA-MB-435 cells by SRB assay; type: functional, cell-based
Procedure, shortened: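 SRB assay on drug-sensitive MDA-MB-435 cells; IC50 is the concentration giving 50% inhibition of proliferation, n = 3.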

[3] = test system: SK-OV-3; assay: Antiproliferative activity against human SKOV3 cells; type: functional, cell-based
[4] = test system: SK-OV-3; assay: Antiproliferative activity against MDR-1-6/6 overexpressing human SKOV3 cells; type: functional, cell-based
[5] = test system: SK-OV-3; assay: Relative resistance ratio of IC50 for MDR-1-6/6 overexpressing human SKOV3 cells to IC50 for human SKOV3 cells; type: functional
[6] = test system: HeLa; assay: Antiproliferative activity against human HeLa cells; type: functional, cell-based
[7] = test system: HeLa; assay: Antiproliferative activity against beta3-tubulin overexpressing human HeLa cells; type: functional, cell-based
[8] = test system: HeLa; assay: Relative resistance ratio of IC50 for beta3-tubulin overexpressing human HeLa cells to IC50 for human HeLa cells; type: functional
[9] = test system: MDA-MB-435; assay: Cell cycle arrest in human MDA-MB-435 cells assessed as accumulation of cells at subG1 phase at 3 times IC50 after 18 hrs by flow cytometry; type: functional, cell-based
[10] = Inhibition of bovine brain tubulin assembly
[11] = Inhibition of microtubule polymerization in A-10 cells; conditions: A10
[12] = test system: tubulin (Bos taurus); assay: Displacement of [3H]colchicine from bovine brain tubulin at 5 uM
[13] = test system: tubulin (Bos taurus); assay: Displacement of [3H]colchicine from bovine brain tubulin using purified tubulin at 1 uM
[14] = Ratio of EC50 for microtubule depolymerization in A-10 cells to IC50 for human MDA-MB-435 cells

With `COc1ccc(N(C)c2nc(C)nc3c2CC(C)C3)cc1.Cl` (racemic) the Activity [1] was 65.9%, the IC50 [2] was 17 nM and the IC50 [3] was 34.5 nM. The IC50 [4] was 60.9 nM, the “Ratio IC50” value [5] was 1.8 and the IC50 [6] was 37.3 nM. The IC50 [7] was 23.9 nM, the “Ratio IC50” value [8] was 0.6 and the Activity [9] was “Active”. The IC50 [10] was 1500 nM, the EC50 [11] was 56 nM and the inhibition [12] was 87%. It also gave an inhibition [13] of 59% and a Ratio [14] of 3.

`CC(=O)O[C@H]1C(=O)[C@@]2(C)[C@H]([C@H](OC(=O)c3ccccc3)[C@]3(O)C[C@H](OC(=O)[C@H](O)[C@@H](NC(=O)c4ccccc4)c4ccccc4)C(C)=C1C3(C)C)[C@]1(OC(C)=O)CO[C@@H]1C[C@@H]2O` [PACLITAXEL] gave an IC50 [3] of 2.95 nM and an IC50 [4] of 4880 nM.

`COc1ccc(N(C)c2nc(C)nc3c2C[C@H](C)C3)cc1.Cl` showed an Activity [1] of 49.2%, an IC50 [2] of 12 nM and an IC50 [3] of 16.4 nM. The IC50 [4] was 62.6 nM, the “Ratio IC50” value [5] was 3.8 and the IC50 [6] was 19 nM. The IC50 [7] was 13.3 nM, the “Ratio IC50” value [8] was 0.7 and the Activity [9] was “Active”. It also gave an IC50 [10] of 1300 nM, an EC50 [11] of 23 nM and an inhibition [12] of 93%. The inhibition [13] was 70% and the Ratio [14] was 2.

In the case of `COc1ccc(N(C)c2nc(C)nc3c2C[C@@H](C)C3)cc1.Cl`, the Activity [1] is reported as 91.4%, the IC50 [2] is reported as 51 nM and the IC50 [3] is reported as 85.9 nM. The IC50 [4] was 120 nM, the “Ratio IC50” value [5] was 1.4 and the IC50 [6] was 92.9 nM. For the same compound, the IC50 [7] was 67.7 nM, the “Ratio IC50” value [8] was 0.7 and the IC50 [10] was 2100 nM. The EC50 [11] was 278 nM, the inhibition [12] was 77% and the inhibition [13] was 37%. It also gave a Ratio [14] of 5.

With `COc1ccc(/C=C\c2cc(OC)c(OC)c(OC)c2)cc1O` [COMBRETASTATIN A4] the Activity [1] was 88.4%, the IC50 [2] was 3.4 nM and the IC50 [3] was 6.05 nM. It also gave an IC50 [4] of 22 nM, an EC50 [11] of 13 nM and an inhibition [12] of 98%. The inhibition [13] was 85%.
